Reference: ChEMBL document CHEMBL2424551, “Synthesis, in vitro evaluation and molecular modelling of naphthalimide analogue as anticancer agents” (2013)
Activity calls are given as the source filed them. The rule behind the calls is not given here.

Tests used:
Assay type in all cases: functional
IGROV-1 = experiment: Growth inhibition of human IGROV1 cells at 10 uM after 48 hrs by SRB assay; conditions: IGROV-1, 48 h, read-out: GI
Method in brief: (§1)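 Cells grown in RPMI 1640 with 5% FBS and 2 mM L-glutamine, plated at 5000–40,000 cells/well by doubling time and preincubated 24 h (37 °C, 5% CO2); a time-zero plate is TCA-fixed. Single dose added, then 48 h incubation. Fixed with cold TCA, stained with 0.4% SRB, dye solubilized in 10 mM Tris base, absorbance at 515 nm; percent growth vs time-zero and untreated control.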

K562 = experiment: Growth inhibition of human K562 cells at 10 uM after 48 hrs by SRB assay; conditions: K562, 48 h, read-out: GI; method in brief: as §1
T47D = experiment: Growth inhibition of human T47D cells at 10 uM after 48 hrs by SRB assay; conditions: read-out: GI
Method in brief: (§2)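 NCI 60-cell-line screen with a single 10 µM dose. Cells are grown in RPMI 1640 with 5% FBS and 2 mM L-glutamine, plated at 5000–40,000 cells/well according to doubling time, and preincubated 24 h at 37 °C, 5% CO2; time-zero plates are TCA-fixed at that point. Drug exposure is 48 h. Adherent cells are fixed with cold TCA, stained with 0.4% SRB in 1% acetic acid and read at 515 nm. Percent growth is calculated relative to time-zero and untreated controls and reported as GI%.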

786-0 = experiment: Growth inhibition of human 786-0 cells at 10 uM after 48 hrs by SRB assay; conditions: 786-0, 48 h, read-out: GI; method in brief: as §1
SN12C = experiment: Growth inhibition of human SN12C cells at 10 uM after 48 hrs by SRB assay; conditions: read-out: GI; method in brief: as §2
CAKI-1 = experiment: Growth inhibition of human Caki1 cells at 10 uM after 48 hrs by SRB assay; conditions: CAKI-1, 48 h, read-out: GI; method in brief: as §1
SK-MEL-5 = experiment: Growth inhibition of human SK-MEL-5 cells at 10 uM after 48 hrs by SRB assay; conditions: SK-MEL-5, 48 h, read-out: GI; method in brief: as §1
HOP-92 = experiment: Growth inhibition of human HOP92 cells at 10 uM after 48 hrs by SRB assay; conditions: HOP-92, 48 h, read-out: GI; method in brief: as §1
[1] = Growth inhibition of human EKVX cells at 10 uM after 48 hrs by SRB assay; conditions: read-out: GI; method in brief: as §1
MCF7 = experiment: Growth inhibition of human MCF7 cells at 10 uM after 48 hrs by SRB assay; conditions: MCF7, 48 h, read-out: GI; method in brief: as §1
TK-10 = experiment: Growth inhibition of human TK10 cells at 10 uM after 48 hrs by SRB assay; conditions: TK-10, 48 h, read-out: GI; method in brief: as §2
DU-145 = experiment: Growth inhibition of human DU145 cells at 10 uM after 48 hrs by SRB assay; conditions: DU-145, 48 h, read-out: GI; method in brief: as §1
SW-620 = experiment: Growth inhibition of human SW620 cells at 10 uM after 48 hrs by SRB assay; conditions: SW-620, 48 h, read-out: GI; method in brief: as §2
SNB-75 = experiment: Growth inhibition of human SNB75 cells at 10 uM after 48 hrs by SRB assay; conditions: SNB-75, 48 h, read-out: GI; method in brief: as §2
COLO 205 = experiment: Growth inhibition of human COLO205 cells at 10 uM after 48 hrs by SRB assay; conditions: COLO 205, 48 h, read-out: GI; method in brief: as §1
SK-MEL-28 = experiment: Growth inhibition of human SK-MEL-28 cells at 10 uM after 48 hrs by SRB assay; conditions: SK-MEL-28, 48 h, read-out: GI; method in brief: as §1
Malme-3M = experiment: Growth inhibition of human MALME-3M cells at 10 uM after 48 hrs by SRB assay; conditions: read-out: GI; method in brief: as §1
NCI-H23 = experiment: Growth inhibition of human NCI-H23 cells at 10 uM after 48 hrs by SRB assay; conditions: NCI-H23, 48 h, read-out: GI; method in brief: as §1
HOP-62 = experiment: Growth inhibition of human HOP62 cells at 10 uM after 48 hrs by SRB assay; conditions: HOP-62, 48 h, read-out: GI; method in brief: as §1
RXF 393 = experiment: Growth inhibition of human RXF393 cells at 10 uM after 48 hrs by SRB assay; conditions: RXF 393, 48 h, read-out: GI; method in brief: as §1
MDA-MB-231 = experiment: Growth inhibition of human MDA-MB-231 cells at 10 uM after 48 hrs by SRB assay; conditions: MDA-MB-231, 48 h, read-out: GI; method in brief: as §1
A549 = experiment: Growth inhibition of human A549 cells at 10 uM after 48 hrs by SRB assay; conditions: A549, 48 h, read-out: GI; method in brief: as §1
SNB-19 = experiment: Growth inhibition of human SNB19 cells at 10 uM after 48 hrs by SRB assay; conditions: SNB-19, 48 h, read-out: GI; method in brief: as §2
HCT-15 = experiment: Growth inhibition of human HCT15 cells at 10 uM after 48 hrs by SRB assay; conditions: HCT-15, 48 h, read-out: GI; method in brief: as §1
MDA-MB-468 = experiment: Growth inhibition of human MDA-MB-468 cells at 10 uM after 48 hrs by SRB assay; method in brief: as §1
[2] = Cytotoxicity against human breast cancer cells after 48 hrs by SRB assay; conditions: Cancer cell lines
Method in brief: (§3)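 Five-concentration screen (10-fold or ½-log serial dilutions) on the 60-line panel. Cells grown in RPMI 1640 with 5% FBS and 2 mM L-glutamine, plated at 5000–40,000/well by doubling time, preincubated 24 h at 37 °C, 5% CO2, then exposed 48 h. Time-zero plates TCA-fixed. SRB stain, Tris-solubilized, A515. GI50, TGI and LC50 derived from Tz, C and Ti.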

[3] = Cytotoxicity against human melanoma cells after 48 hrs by SRB assay; conditions: Melanoma cell; method in brief: as §3
[4] = Cytotoxicity against human colon cancer cells after 48 hrs by SRB assay; conditions: Cancer cell lines; method in brief: as §3
[5] = Cytotoxicity against human non-small cell lung cancer cells after 48 hrs by SRB assay; conditions: Cancer cell lines; method in brief: as §3
[6] = Cytotoxicity against human leukemia cells after 48 hrs by SRB assay; conditions: Leukemia cell; method in brief: as §3
[7] = Cytotoxicity against human renal cancer cells after 48 hrs by SRB assay; conditions: Cancer cell lines; method in brief: as §3
[8] = Cytotoxicity against human CNS cancer cells after 48 hrs by SRB assay; conditions: Cancer cell lines; method in brief: as §3
[9] = Cytotoxicity against human ovarian cancer cells after 48 hrs by SRB assay; conditions: Cancer cell lines; method in brief: as §3
[10] = Cytotoxicity against human prostate cancer cells after 48 hrs by SRB assay; conditions: Cancer cell lines; method in brief: as §3
[11] = read-out: LC50 (the source's name)

Work on `O=c1c2cccc3c(N4CCOCC4)ccc(c32)c2nc3ccccc3n12` yielded an inhibition of growth at 10 µM (IGROV-1) of 41.7%, an inhibition of growth at 10 µM (K562) of less than 20% and an inhibition of growth at 10 µM (T47D) of 61.9%. It also gave an inhibition of growth at 10 µM (786-0) of less than 20%, an inhibition of growth at 10 µM (SN12C) of less than 20% and an inhibition of growth at 10 µM (CAKI-1) of 30.4%. The inhibition of growth at 10 µM (SK-MEL-5) was 26.6%, the inhibition of growth at 10 µM (HOP-92) was 40.8% and the inhibition of growth at 10 µM [1] was 61.7%. For the same compound, the inhibition of growth at 10 µM (MCF7) was 76%, the inhibition of growth at 10 µM (TK-10) was 28.2% and the inhibition of growth at 10 µM (DU-145) was less than 20%. For the same compound, the inhibition of growth at 10 µM (SW-620) was less than 20%, the inhibition of growth at 10 µM (SNB-75) was 20.9% and the inhibition of growth at 10 µM (COLO 205) was less than 20%. The inhibition of growth at 10 µM (SK-MEL-28) was less than 20%, the inhibition of growth at 10 µM (Malme-3M) was less than 20% and the inhibition of growth at 10 µM (NCI-H23) was 23.1%. It also gave an inhibition of growth at 10 µM (HOP-62) of less than 20%, an inhibition of growth at 10 µM (RXF 393) of less than 20% and an inhibition of growth at 10 µM (MDA-MB-231) of less than 20%. For the same compound, the inhibition of growth at 10 µM (A549) was less than 20%, the inhibition of growth at 10 µM (SNB-19) was less than 20% and the inhibition of growth at 10 µM (HCT-15) was less than 20%. The “growth inhibition (GI)” value (MDA-MB-468) was “Active”.
For `O=c1[nH]cc(F)c(=O)[nH]1` [FLUOROURACIL], the inhibition of growth at 10 µM (IGROV-1) was 51.2%, the GI50 [2] was 76.4 µM and the TGI [2] was greater than 100 µM. The inhibition of growth at 10 µM (K562) was 42.3%, the inhibition of growth at 10 µM (T47D) was 56.7% and the GI50 [3] was 70.6 µM. The TGI [3] was greater than 100 µM, the inhibition of growth at 10 µM (786-0) was 48.7% and the inhibition of growth at 10 µM (SN12C) was 54%. For the same compound, the inhibition of growth at 10 µM (CAKI-1) was 39.4%, the GI50 [4] was 8.4 µM and the TGI [4] was greater than 100 µM. For the same compound, the CC50 [4, 11] was greater than 100 µM, the GI50 [5] was greater than 100 µM and the TGI [5] was greater than 100 µM. The inhibition of growth at 10 µM (SK-MEL-5) was 33.7%, the GI50 [6] was 1.51 µM and the TGI [6] was greater than 100 µM. It also gave a GI50 [7] of 45.6 µM, a TGI [7] greater than 100 µM and a CC50 [7, 11] greater than 100 µM. For the same compound, the inhibition of growth at 10 µM (HOP-92) was 50.6%, the inhibition of growth at 10 µM [1] was 58.4% and the GI50 [8] was 72.1 µM. It also gave a TGI [8] greater than 100 µM, a CC50 [8, 11] greater than 100 µM and a GI50 [9] of 61.4 µM. It also gave a TGI [9] greater than 100 µM, a CC50 [9, 11] greater than 100 µM and an inhibition of growth at 10 µM (MCF7) of 11.5%. It also gave an inhibition of growth at 10 µM (TK-10) of 66.9%, an inhibition of growth at 10 µM (DU-145) of 35.5% and an inhibition of growth at 10 µM (SW-620) of 50.1%. For the same compound, the inhibition of growth at 10 µM (SNB-75) was 65.9%, the inhibition of growth at 10 µM (COLO 205) was 40.2% and the GI50 [10] was 22.7 µM. It also gave a TGI [10] greater than 100 µM, an inhibition of growth at 10 µM (Malme-3M) of 58.2% and an inhibition of growth at 10 µM (NCI-H23) of 39%. The inhibition of growth at 10 µM (HOP-62) was 47.8%, the inhibition of growth at 10 µM (RXF 393) was 34.3% and the inhibition of growth at 10 µM (MDA-MB-231) was 78.1%. It also gave an inhibition of growth at 10 µM (A549) of 34.2%, an inhibition of growth at 10 µM (SNB-19) of 65.9% and an inhibition of growth at 10 µM (HCT-15) of 26.5%.
